# This is a sample that favours compounds with a hit; in the whole collection about 9.5% have one here.
# M1 antag = M1 muscarinic receptor (rat) antagonism; P08482; CHO-M1 cells, Fluo-4 calcium, ACh EC80 antagonist mode; stronger effect = lower value; AID 628; 64,000 compounds, 3.4% hits; B-score at 10 µM;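 active = calcium fluorescence response, raw or row-and-column corrected B-score, differing from the plate sample mean either way at a set confidence level, mostly lower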
# Target sequence (P08482 whole entry, looked up): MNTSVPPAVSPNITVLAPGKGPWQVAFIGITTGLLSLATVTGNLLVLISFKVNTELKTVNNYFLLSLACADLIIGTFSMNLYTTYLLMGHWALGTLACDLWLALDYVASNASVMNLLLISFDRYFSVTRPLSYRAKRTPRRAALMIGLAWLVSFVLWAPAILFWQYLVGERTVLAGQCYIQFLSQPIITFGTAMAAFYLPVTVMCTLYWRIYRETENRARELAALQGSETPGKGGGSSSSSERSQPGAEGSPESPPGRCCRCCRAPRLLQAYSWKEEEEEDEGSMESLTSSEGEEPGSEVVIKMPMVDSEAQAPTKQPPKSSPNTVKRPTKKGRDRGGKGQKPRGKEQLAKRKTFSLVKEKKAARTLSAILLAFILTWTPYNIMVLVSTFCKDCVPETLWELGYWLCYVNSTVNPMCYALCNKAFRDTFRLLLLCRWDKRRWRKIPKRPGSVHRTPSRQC
# D1 allo mod = allosteric modulators of human D1 dopamine receptor. HEK293 D1, CRE-luciferase, dopamine EC30 potentiation; actives deviate in either direction. B-score at 10 µM. P21728. 58,000 compounds, 5.9% hits;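 active = luminescence count or its row- and column-corrected plate score outside the 99.7% band of the plate's sample wells, on either side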
# M1 agonist = activates the M1 muscarinic receptor; CHO-M1 cells, Fluo-4 calcium fluorescence, agonist mode; stronger effect = higher value; B-score at 10 µM; 64,000 compounds, 3% hits; AID 626;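 active = fluorescence rise, raw or as B-score row- and column-corrected plate score, outside the 99.7% band of its plate's samples, either direction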
# mHtt clearance = compounds clearing mutant huntingtin protein | inhibition, % at 1.5 µM | HeLa Exon1htt(103Q)mCFP, aggregate imaging; zero = plate's median compound well | 47,000 compounds, 0.42% hits | AID 853;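 active = inhibition of aggregate fluorescence above about 70%, also judged a hit by eye on the cell image, limit read from the data, passing the limit was not always enough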;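 also: cells exposed to compound for three days before fixation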
# Jurkat tox 60K = cytotoxicity toward Jurkat cells. Jurkat E6.1 viability, ATP luminescence, 48 h. inhibition, % at 4 µM. 56,000 compounds, 1.2% hits. AID 463;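 active = inhibition above the mean inhibition of all tested compounds plus 3 SD, cut at about 28% in these data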
# HEK293 NFkB inh = lowers PMA/ionomycin-induced NF-kB signal in HEK293 cells; HEK-293 NF-kB luciferase reporter, luminescence; inhibition, % at 3 µM; 62,000 compounds, 0.21% hits; AID 465;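 active = inhibition above the mean of all tested compounds plus 3 SD, cut at about 40% in these data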;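 also: 0% = stimulated DMSO wells and 100% = 10 µM reference inhibitor 5653914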
#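 Signal: luciferase luminescence; Material: HEK-293 cells with stable firefly luciferase reporter driven by four HIV NF-kB elements; Probe or stimulus: PMA with ionomycin; Replication: tested once; Times: 1 h compound pretreatment, then 16 h stimulation at 37 °C, 5% CO2; Benchmarks: DMSO and 10 µM reference inhibitor; Evaluation: per-plate % inhibition versus controls.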
# M1 antag confirm = M1 muscarinic receptor (rat) antagonism, confirmed. calcium response (max-min fluorescence) at 10 µM. 1,700 compounds, 43% hits. CHO-M1 cells, Fluo-4 calcium, ACh EC80 antagonism; stronger effect = lower value. shares compounds with M1 antag;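 active = calcium response below the same-plate mean of wells given acetylcholine alone at its 80%-effect dose, minus 3 SD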;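 also: raw fluorescence intensity difference in arbitrary instrument units and not normalized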
# mGluR4 antag = acts on human mGluR4 in M1 antagonist selectivity test | shares compounds with M1 antag | CHO-mGluR4 calcium flux, Fluo-4 fluorescence, glutamate EC80; stronger effect = lower value | fluorescence response (max-min) at 10 µM | 1,700 compounds, 0.9% hits | AID 678;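 active = fluorescence response below the plate's average for near-maximal glutamate wells, less 3 SD of those wells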;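 also: raw unnormalized fluorescence span taken in the window right after glutamate addition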
# An asterisk follows results filed as active; ? = inconclusive; . = not tested or not shown.
SMILES,M1 antag,D1 allo mod,M1 agonist,mHtt clearance,Jurkat tox 60K,HEK293 NFkB inh,M1 antag confirm,mGluR4 antag
CCN(CC)CCOC(=O)C(c1ccccc1)c1ccccc1,-13*,-0.52,0.14,.,.,.,19*,240
CCN1C(=O)/C(=C\N2CCCCCC2)SC1=S,-8.7*,.,-2.1,-20,6,2,16*,220
CCC(=O)n1nc(NCc2ccccc2OC)nc1NCc1ccccc1OC,-1.2,1.3,0.7,-12,-5,3,.,.
CCCCNCCCOc1cccc(Cl)c1,-4.6*,.,-2.8*,.,10,-8,483,219
CN(C)c1ncnc2c1ncn2C1OC(CO)C(O)C1O (stereo unspecified),.,.,.,44,.,.,.,.
OC(C#Cc1ccccn1)c1cccs1 (stereo unspecified),-0.62,-0.064,0.45,-32,9,5,.,.
O=C(NCc1ccccc1)NC1(C(=O)N2CCN(c3ccccc3)CC2)CCCCC1,0.15,1.1,-0.37,24,-3,8,.,.
CSc1nc2nc(-c3ccccc3)cc(C(F)(F)F)n2n1,0.26,0.7,1.3,-78,6,0,.,.
Cc1cc(C)c(NC2=NS(=O)(=O)c3ccccc32)c(C)c1,.,.,.,-28,.,.,.,.
O=C(NCCCN1CCN(c2cccc(Cl)c2)CC1)C1CCC(=O)N1Cc1ccccc1Cl (stereo unspecified),-2*,-1.4,-0.79,58,12,5,532,244
COC(=O)C(NS(C)(=O)=O)(c1c(C)[nH]c2ccccc12)C(F)(F)F (stereo unspecified),0.021,-0.86,-0.86,-31,-3,7,.,.
O=C(CCNC(=O)c1ccc(Br)o1)NCc1ccccn1,-7.7*,-0.42,0.074,-35,-7,14,648,144*
Oc1c(C(Nc2ccccn2)c2ccccn2)ccc2cccnc12 (stereo unspecified),-3.6*,1.1,2.3,.,5,11,602,189
O=C(O)Cn1nc(-c2ccc(F)cc2)oc1=O,-0.25,-0.74,-0.3,.,-1,2,.,.
CCCN1CCN(C(=O)CN2C(=O)CC(C)(C)S(=O)(=O)c3ccccc32)CC1,0.52,-0.43,-0.023,-10,2,13,.,.
CCc1nc2sc(C)c(C)c2c(=O)n1CCO,-0.24,0.48,0.4,.,4,17,.,.
COc1ccc(-c2c(=O)n(OCc3ccccn3)c3ccccc3[n+]2[O-])cc1OC,0.32,-0.81,0.21,.,-1,17,.,.
CCn1c(CNC(=O)c2ccco2)nnc1SCC(=O)Nc1cc(C(F)(F)F)ccc1Cl,-1.2*,-0.31,0.26,.,10,22,659,184
CCOC(=O)N1CCN(c2cc3[nH]c(=S)[nH]c3cc2F)CC1,0.57,-0.27,-0.14,-4,-8,16,.,.
O=C(C1CCC1)N1CCc2cc(S(=O)(=O)NC3CCCC3)ccc21,-15*,1.6,-0.95,?,11,2,580,209
O=C(CCN1CCN(Cc2ccccc2)CC1)Nc1cccc(Cl)c1,.,-1.3,.,20,3,2,.,.
CC(=O)Nc1ccc(CN2CCCCCCC2)cc1,-1.9*,0.51,-0.25,.,-3,20,488*,208
Nc1nc(CN2CCOCC2)cs1,-0.83*,0.87,-0.013,.,9,-1,555,261
COc1cc(NC(=O)c2c(F)c(F)c(F)c(F)c2F)c(OC)cc1Cl,-2.9*,-0.56,-0.11,.,6,-6,529,148*
CC(=O)c1ccc(OCC(O)CN(C)Cc2cccs2)cc1 (stereo unspecified),-0.24,1.6,0.76,-12,-4,-3,.,.
SMILES,M1 antag,D1 allo mod,M1 agonist,mHtt clearance,Jurkat tox 60K,HEK293 NFkB inh,M1 antag confirm,mGluR4 antag
Cc1ccc(CN2C3=NCCCN3c3ccccc32)cc1,-2.8*,-1.5,0.79,-84,9,9,419,212
CC1(C)CC(=O)CC(=NCC(=O)O)C1,-2.6*,0.02,0.54,.,-1,17,665,268
CC(CN1CCCCC1)OC(=O)c1cc2ccccc2o1 (stereo unspecified),-4.7*,-0.66,-1.1,.,0,12,296*,252
CCOc1ccc(CNc2ccc3c(c2)nc(C)n3C)cc1,-6*,.,-1.2,.,5,-1,448*,262
Cc1ccc2oc(=O)c3cnn(CC(=O)Nc4ccccc4N4CCN(C)CC4)c3c2c1,-16*,-1.4,0.054,.,-2,-6,252*,259
COC(=O)COc1cccc2c(=O)n(CC(=O)N3CCCc4ccccc43)ccc12,.,.,.,32,.,.,.,.
CC(=O)c1ccc(NC(=O)c2cnn3ccccc23)cc1,.,.,.,10,.,.,.,.
Oc1[nH]c2ccccc2c1/C=N/c1nccs1,-1.2,-0.4,-0.71,.,2,-5,.,.
OC(C#CCN1CCCCC1)c1ccccc1 (stereo unspecified),-2.6*,0.95,0.13,-50,-8,10,432,185
O=S(=O)(CCN1CCN(C(c2ccccc2)c2ccccc2)CC1)C(F)(F)F,-3.8*,2.5,-0.38,-11,-6,7,387*,203
CCC1=C/C(=C/N(C)c2ccccc2)C(=O)S1,0.45,0.084,0.12,-7,0,2,.,.
COc1cccc(-c2cn3nc(C)c(C)nc3n2)c1,-0.78,-1.9,-0.91,33,5,-40,.,.
CCN(CC)CCN(CC)Cc1ccccc1Br,-3.3*,-0.5,0.71,10,11,4,451,193
O=C(COC(=O)C12CC3CC(CC(O)(C3)C1)C2)NC(=O)NCc1ccco1,-17*,0.23,-0.35,.,5,36,571*,172
CN1CCN(CCC(=O)N2c3ccccc3Sc3ccc(Cl)cc32)CC1,-11*,-3,0.21,11,.,.,268*,255
COC(=O)CSC1=C(C#N)C(c2ccccc2F)CC(=O)N1 (stereo unspecified),-0.045,-0.41,0.77,.,4,2,.,.
O=C(CCS(=O)(=O)c1ccc(Cl)cc1)N1CCN(S(=O)(=O)c2cccs2)CC1,-0.77,-0.48,-0.16,-14,9,14,.,.
CC(C)CCn1c(N)c(S(=O)(=O)c2cccs2)c2nc3ccccc3nc21,-0.15,4.1,-0.29,-11,-9,4,.,.
O=C(CN1C(=O)C2C3C=CC(C3)C2C1=O)NCc1ccc2c(c1)OCO2 (stereo unspecified),0.12,-0.29,1.2,51,-4,22,.,.
CCOC(=O)c1nnn(-c2nonc2NC(C)=O)c1C,-0.9*,0.11,-0.32,-15,-3,0,574*,178
Cc1ccc(NC(=O)NC2CCCCC2)cc1Cl,-1.1*,-1.3,-0.67,9,-6,-48,524,202
CCOc1ccc2c(c1)c1nnc(SCC(=O)N3CCCCC3C)nc1n2C (stereo unspecified),-3.2*,-1,-0.33,-3,-4,-7,435,213
